Shown are actives, neighbours in structure and some others; about 3.7% of the full set was active somewhere.
procasp7 counter: activates human procaspase-7, counter-screen for procaspase-3 activators. activation, % at 8.5 µM. 330,000 compounds, 0.093% hits. recombinant procaspase-7, Ac-DEVD-pNA absorbance 405 nm; D23A/D198A/D206A triple mutant, cannot self-cleave; scale: DMSO 0, 5 µM enzyme 100;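 active = percent activation above the screen-wide mean plus 3 SD, cut at about 25% in these data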
Target sequence (P55210 whole entry D23A/D198A/D206A): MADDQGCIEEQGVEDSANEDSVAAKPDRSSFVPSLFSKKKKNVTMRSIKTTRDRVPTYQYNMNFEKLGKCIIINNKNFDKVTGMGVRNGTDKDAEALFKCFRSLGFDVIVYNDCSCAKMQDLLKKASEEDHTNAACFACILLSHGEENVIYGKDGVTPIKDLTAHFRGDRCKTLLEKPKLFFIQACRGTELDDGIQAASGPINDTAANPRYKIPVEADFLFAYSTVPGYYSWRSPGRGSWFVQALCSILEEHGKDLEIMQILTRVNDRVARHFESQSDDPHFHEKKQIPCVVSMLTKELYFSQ
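Test system: Procaspase-7 triple mutant (PC-7 D3A). Also added: Ac-DEVD-pNA substrate, 400 µM as added. Schedule: 1 h enzyme–compound preincubation and 2 h substrate reaction, both 25 °C. Signal: p-Nitroaniline absorbance at 405 nm, read at 0 and 120 min. Control set: low DMSO alone, high DMSO plus 5 µM PC-7.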
MPTP inh: blocks calcium-induced mitochondrial swelling. isolated mouse mitochondria, Ca2+ swelling absorbance, 30 min. inhibition, % at 10 µM. 360,000 compounds, 1.4% hits;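 active = inhibition of 50% or more, scaled per plate between neutral and stimulator controls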;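 also: 0% = DMSO wells given calcium and 100% = 1 mM EGTA wells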
NR3A LBD binder: modulators (binders) of human NR3A ligand-binding domain. AID 1259313. NR3A LBD differential scanning fluorimetry, Tm shift; 0% = protein alone, 100% = glycine-bound protein. Tm shift relative to glycine control, % at 25 µM. 340,000 compounds, 2.5% hits;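 active = melting temperature shift of at least 10% of the positive control shift, at one fixed dose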
procasp3 activ: activators of human procaspase-3. P42574. recombinant procaspase-3 D3A, Ac-DEVD-pNA absorbance 405 nm. activation, % at 8.5 µM. 330,000 compounds, 0.11% hits;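 active = activation above the mean of all tested compounds plus 3 SD, cut at about 21% in these data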;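 also: 0% = DMSO alone and 100% = DMSO wells spiked with extra 5 µM PC-3 D3A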
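Assay system – Procaspase-3 D3A mutant · Benchmarks – DMSO low control, extra-enzyme high control · Technique – 405 nm absorbance of p-nitroaniline, reads at 0 and 120 min · Doses – 8.5 µM nominal · Measure – % activation between DMSO and enzyme-spiked controls · Also added – Ac-DEVD-pNA chromogenic peptide substrate · Schedule – 1 h compound preincubation, 2 h substrate hydrolysis at 25 °C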
aDG glyco up: increases alpha dystroglycan glycosylation | activation, % at 10 µM | 360,000 compounds, 0.22% hits | AID 624168 | Pro5-aDG cells, alpha-DG glycosylation AlphaScreen (IIH6); 0% Pro5, 100% B10-LARGE cell signal;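 active = activation of at least 8% versus controls, or a plate z-score of at least 8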;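 also: Pro5 are CHO cells carrying HIG-tagged alpha-DG that lacks glycosylation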
Rh123 counter: Rhodamine 123 counter-screen of mitochondrial pore hits; shares compounds with MPTP inh; isolated mitochondria, membrane potential, Rhodamine 123 fluorescence; inhibition, % at 10 µM; 5,000 compounds, 78% hits; AID 624504; in the data active = inhibition above about 22%;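 also: 0% = DMSO vehicle and 100% = positive control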
MPTP abs DR: MPTP inhibition, dose response swelling confirmation | isolated mitochondria swelling, absorbance | 780 compounds, 58% hits | IC50, µM | shares compounds with MPTP inh; in the data active = IC50 below about 20 µM
MPTP counter DR: MPTP inhibitor counter-screen activity, dose response; shares compounds with MPTP inh; isolated mitochondria counterscreen, fluorescence read-out; IC50, µM; 780 compounds, 49% hits; AID 651564; in the data active = IC50 below about 80 µM
Starred values were filed as active, the others as inactive; i = inactive; · = no result shown.

SMILES	procasp7 counter	MPTP inh	NR3A LBD binder	procasp3 activ	aDG glyco up	Rh123 counter	others
O=C(Nc1cccc(F)c1)Nc1ccc2c(c1)CCC2	-11	67*	43*	-3	0	92*
CNC(=S)/N=C/NOCc1ccc(Cl)cc1Cl	-9	101*	-5	-6	3	95*
C=C(C)COc1ccc2c(C)c(CC(=O)OC)c(=O)oc2c1C	8	75*	7	9	1	59*
O=C(NNC(=S)Nc1cccc(C(F)(F)F)c1)c1ccc(Cl)cc1Cl	-8	101*	20*	-16	0	89*
CSc1nc2ccc(NS(=O)(=O)c3ccc4c(c3)OCCO4)cc2s1	-1	55*	-7	4	0	101*
CCOC(=O)c1sc(NC(=O)c2cc(-c3ccc(C)cc3)nc3ccccc23)c(C#N)c1C	-11	88*	5	-3	0	78*
CSc1nc2ccc(NC(=O)c3ccco3)cc2s1	3	-1	4	-1	0	·
O=C(NNC(=O)c1cccc(O)c1)Nc1ccc([N+](=O)[O-])cc1	6	56*	0	6	0	36*
Cc1cc(O)c(C(C)C)cc1N=Nc1ccccc1C(=O)O	-9	76*	0	1	0	52*
CC(=O)N1CCN(c2ccc(NC(=S)NC(=O)COc3ccc(C(C)(C)C)cc3)cc2)CC1	8	88*	-15	-8	0	88*
CCCCNC(=O)C1(C)CCCCN1C(=O)c1ccc2c(c1)C(C)(C)CCC2(C)C (stereo unspecified)	·	0	·	·	0	·
COc1ccc(S(=O)(=O)C(C#N)c2nc3ccccc3nc2N2CCCC(C)C2)cc1 (stereo unspecified)	-3	24	3	-6	0	·
Cc1ccc2[nH]c(C(=O)NCCN3CCCC3)cc2c1	10	0	0	9	0	·
CCN1CCN(C(CCc2ccccc2)C(=O)NC2CCCCC2)CC1 (stereo unspecified)	·	0	·	·	0	·
Fc1cccc(NC(=S)NCCc2ccccc2)c1	-13	71*	28*	2	1	87*
O=C(CCC(=O)N1CCN(c2ccccc2F)CC1)c1ccc(F)cc1	12	0	-1	3	0	·
Cc1ccc(CNc2ncnc3cc(Cl)ccc23)cc1	-2	87*	-2	2	1	76*
CC(C)(C)Nc1nc2nonc2nc1NC(C)(C)C	0	93*	-2	9	0	99*
O=C(/C=C/c1cccc([N+](=O)[O-])c1)NCCSCc1ccc(Cl)cc1Cl	3	67*	-23	3	0	73*
COc1ccc(C2/C=C\CN(C(=O)Nc3ccc(C(F)(F)F)cc3)CC(=O)N2Cc2ccc(F)cc2)cc1 (stereo unspecified)	4	103*	-18	-1	1	100*
C/C(=N\Nc1ncc(Br)cn1)c1cccc([N+](=O)[O-])c1	-1	1	5	-6	0	·
CC1(C(=O)NS(=O)(=O)c2cccc(C#N)c2)CCN1C(=O)Cc1cc(F)ccc1F (stereo unspecified)	·	-1	·	·	0	·
COc1cccc(-c2ncc3ccccc3c2COC(=O)CCCC(=O)O)c1	3	-1	0	9	0	·
CC1(C)SC(C)(C)N(C=O)C1C(=O)O (stereo unspecified)	·	-1	1	·	0	·
CN(C)CCCNc1ncnc2c1c(-c1ccccc1)cn2-c1ccccc1	7	59*	-1	7	2	-6	MPTP abs DR=i;MPTP counter DR=>80
Cc1cccc(S(=O)(=O)C(C#N)c2nc3ccccc3nc2N2CC(C)OC(C)C2)c1 (stereo unspecified)	1	56*	1	-2	0	71*
Cc1ccc(NC(=O)Nc2cnc3ccccc3c2)cc1	8	87*	27*	-12	0	71*
Cc1ccc2c(Cl)cc(Cl)c(OCC(=O)Nc3cccc(S(=O)(=O)N(C)C)c3)c2n1	0	15	-26	-3	0	·
CC(C)CC(=O)NC(c1ccccc1)c1c(O)ccc2ccccc12 (stereo unspecified)	0	3	-2	-4	0	·
Cc1cccc2sc(N(CCN(C)C)C(=O)C3CCN(S(=O)(=O)c4cccs4)CC3)nc12	8	72*	-11	7	0	-18	MPTP abs DR=i;MPTP counter DR=>80
